INS-1E ATP HTS = INS-1E beta cell protection from cytokine death; INS-1E cytokine-induced death, ATP luminescence, 48 h; normalised: neutral wells 0, positive control 100; protection from cytokine-induced ATP loss, % at 10 µM; hit rate 0.1% among 20,000; AID 488910;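 active = mean replicate protection from cytokine-induced ATP loss at least 50% and at least 75% of replicates each reaching 50%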
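Test system: INS-1E rat cells | Quantity: 8000 cells per well | Medium: Phenol-red-free RPMI with 5% fetal bovine serum | Reagent: Cytokine cocktail of IFN-γ, TNF-α and IL-1β | Doses: One compound concentration, pin transfer | Timing: 48 h co-treatment, 10 min post-lysis read | Technique: Luminescent ATP assay (CellTiter-Glo)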
T cruzi HTS = inhibitors of intracellular Trypanosoma cruzi; intracellular Trypanosoma cruzi in host cells, plate reader; activity score (inhibition), % at 5.01 µM; hit rate 4.9% among 22,000; AID 651903; in the data active = activity score above about 55%;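 also: parasites and compound incubated about four days before reading; 0% = median of neutral control wells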
A1 apoptosis 2 = compounds inhibiting A1, read as caspase activation; MEF A1-2A-BIM cells, caspase-Glo luminescence, 3 h; percent of clofoctol response, DMSO zero; caspase activation, % (concentration not given with the values); 24,000 tested, under 10 active; AID 2465; in the data active = caspase activation above about 5.9%
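Material: mouse embryonic fibroblasts co-expressing A1 and BIM (A1-2A-BIM), primed for A1 dependence / Quantity: 2500 cells/well / Buffer or medium: RPMI-1640 growth medium with 10% FBS / Doses: 50 nL compound per well, pinned / Schedule: 3 h compound exposure at 37 °C / Signal: Caspase-Glo luminescence (DEVD substrate) / Measure: Caspase-3/7 activation, seen as rise in luminescence signal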
* hit, by the source's call; ? = inconclusive; nt = no result shown. The sample as a whole holds a higher share of hits than the screen did.

SMILES | INS-1E ATP HTS | T cruzi HTS | A1 apoptosis 2
COc1cc(/C=N/NC(=O)c2ccccn2)cc(OC)c1OC | 4 | -14 | nt
C[C@@H]1CN([C@H](C)CO)C(=O)Cc2cc(NC(=O)Nc3ccc(C(F)(F)F)cc3)ccc2O[C@@H]1CN(C)S(=O)(=O)c1ccc(F)cc1 | -9 | 72* | 0
C[C@H]1CN([C@@H](C)CO)C(=O)Cc2cc(NC(=O)C3CCCCC3)ccc2O[C@H]1CN(C)Cc1ccc(Oc2ccccc2)cc1 | -27 | 29 | nt
O=C(N/N=C/c1ccc(C(F)(F)F)cc1)c1ccccc1O | -13 | -1 | -6
C=C(C)[C@@H]1CC=C(/C=N/NC(=O)CCCCCCC(=O)OC)CC1 | -5 | 8 | 0
C[C@@H]1CN([C@@H](C)CO)C(=O)c2cccc(NC(=O)Nc3ccc(C(F)(F)F)cc3)c2O[C@H]1CN(C)S(=O)(=O)c1ccc(Cl)cc1 | -17 | 80* | 0
Cc1ccc(S(=O)(=O)Nc2ccc3c(c2)C(=O)N([C@@H](C)CO)C[C@@H](C)[C@@H](CN(C)Cc2ccc(C(F)(F)F)cc2)O3)cc1 | nt | -7 | 0
C[C@H]1CN([C@@H](C)CO)C(=O)Cc2cc(NS(=O)(=O)c3ccc(Cl)cc3)ccc2O[C@H]1CN(C)CC1CCCCC1 | -18 | 73* | 3
C[C@H](CO)N1C[C@H](C)[C@H](CN(C)Cc2ccc(C(F)(F)F)cc2)Oc2ccc(NC(=O)Cc3ccccc3)cc2CC1=O | 6 | ? | 0
C[C@H](CO)N1C[C@H](C)[C@H](CN(C)S(=O)(=O)c2ccc(C#N)cc2)Oc2ncc(C#Cc3ccc(C(F)(F)F)cc3)cc2C1=O | -11 | 87* | 1
Cc1ccc(S(=O)(=O)Nc2ccc3c(c2)CC(=O)N([C@@H](C)CO)C[C@H](C)[C@@H](CN(C)S(=O)(=O)c2ccccc2)O3)cc1 | 5 | -1 | nt
Cc1ccc(S(=O)(=O)Nc2ccc3c(c2)CC(=O)N([C@@H](C)CO)C[C@@H](C)[C@@H](CN(C)Cc2ccc(-c4ccccc4)cc2)O3)cc1 | -9 | 71* | -1
O=C(O)c1ccc(/C=N/NC(=O)c2ccccn2)cc1 | 5 | -18 | nt
C[C@@H]1CCCCO[C@H](CN(C)Cc2ccc(C(F)(F)F)cc2)[C@@H](C)CN([C@H](C)CO)C(=O)c2cc(NC(=O)Nc3ccccc3)ccc2O1 | -22 | 67* | 0
C[C@H]1CN([C@@H](C)CO)C(=O)c2cccc(NC(=O)c3ccncc3)c2O[C@H]1CN(C)Cc1ccc2c(c1)OCO2 | 1 | 62* | -1
C[C@H](CO)N1C[C@H](C)[C@H](CN(C)S(C)(=O)=O)Oc2ncc(C#Cc3ccc(C(F)(F)F)cc3)cc2C1=O | nt | 17 | 0
O=C(CCCCCCC(=O)Nc1ccccc1O)N/N=C/c1ccc(O)c(F)c1 | 0 | -8 | -1
C[C@H](CO)N1C[C@H](C)[C@H](CN(C)Cc2ccc(Oc3ccccc3)cc2)Oc2ccc(N(C)C)cc2CC1=O | -16 | 34 | nt
O=C(CCCCCC(=O)Nc1ccccc1O)N/N=C/c1ccc(O)cc1 | 6 | -3 | 1
C[C@@H]1CN([C@@H](C)CO)C(=O)c2cccc(NC(=O)CCCCCC(=O)Nc3ccccc3N)c2O[C@@H]1CN(C)Cc1ccccc1 | 24 | 19 | nt
O=C(CCCCCCC(=O)Nc1ccccc1O)N/N=C/c1cc2c(cc1Br)OCO2 | 11 | 9 | 0
COc1ccc(NC(=O)O[C@H]2[C@H](OC(=O)Nc3ccccc3-c3ccccc3)[C@H](OC(=O)Nc3ccccc3-c3ccccc3)[C@@H](OC)O[C@@H]2CO)cc1 | nt | nt | -2
C[C@@H]1CN([C@@H](C)CO)C(=O)c2cccc(NC(=O)Nc3ccc4c(c3)OCO4)c2O[C@@H]1CN(C)Cc1ccc(Oc2ccccc2)cc1 | -31 | 73* | nt
C[C@@H]1CCCCO[C@H](CN(C)Cc2ccc(Cl)c(Cl)c2)[C@@H](C)CN([C@H](C)CO)C(=O)c2cc(NS(=O)(=O)c3ccc(Cl)cc3)ccc2O1 | -14 | 64* | -2
C[C@@H]1CN([C@@H](C)CO)C(=O)Cc2cc(NC(=O)Nc3ccc4c(c3)OCO4)ccc2O[C@@H]1CN(C)Cc1ccc(C(=O)Nc2ccccc2N)cc1 | -15 | 67* | 0
C[C@H](CO)N1C[C@H](C)[C@H](CN(C)C(=O)Nc2ccc(F)cc2)OCCCC[C@H](C)Oc2ccc(NC(=O)Nc3ccc(F)cc3)cc2C1=O | nt | nt | 0
C[C@@H]1CN([C@H](C)CO)C(=O)c2cccc(NC(=O)c3ccncc3)c2O[C@H]1CN(C)Cc1ccc2c(c1)OCO2 | -9 | 87* | 1
